We go through 20 compounds from article PMC3479646 (ChemMedChem, 2011).

A word on the Ki: it is a dissociation constant, usually derived from enzyme kinetics or from competition with a known ligand. A higher Ki goes with a looser hold on the target. By EC50 is commonly meant the concentration giving half of the maximal effect. Low values mean an effect from little substance, high ones a need for much substance.

In assay [1] the test system is Swiss albino mice. The assay can be described thus: Antagonism of pentobarbital-induced sleeping time. Format: in vivo. The settings on record: 10 μmol kg^−1 i.v.; for Sleep Time: pentobarbital 50 mg kg^−1 i.p. 10 min later, mean ± SEM; for Decrease in Sleep Time: (1−S/C)×100 relative to control, negative = increase; for effect on pentobarbital-induced sleeping time (in words): compared with control group.

Assay [2] addresses T1, TRH-R1 (Mus musculus, UniProt P21761).
T1 sequence (P21761 1-393): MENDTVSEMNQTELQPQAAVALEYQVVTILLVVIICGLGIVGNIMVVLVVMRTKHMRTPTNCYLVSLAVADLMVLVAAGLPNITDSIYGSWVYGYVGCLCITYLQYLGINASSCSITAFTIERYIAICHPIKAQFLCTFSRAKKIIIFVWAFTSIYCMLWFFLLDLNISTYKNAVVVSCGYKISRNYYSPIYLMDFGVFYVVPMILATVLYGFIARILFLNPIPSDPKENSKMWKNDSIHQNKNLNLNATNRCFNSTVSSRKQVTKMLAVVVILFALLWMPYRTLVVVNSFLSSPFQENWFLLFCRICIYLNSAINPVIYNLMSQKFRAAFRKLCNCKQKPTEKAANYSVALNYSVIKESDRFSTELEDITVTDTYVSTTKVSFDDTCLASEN
The assay can be described thus: Receptor binding assay, competition with [3H][Nτ.

In assay [3] the test system is TRH-R2. The assay can be described thus: Receptor binding assay, competition with [3H][Nτ. The conditions noted are these: ratio of Ki at TRH-R1 and TRH-R2; direction differs between compounds.
Assay [4] concerns the target T1, TRH-R1. The assay can be described thus: Signaling. Format: cell-based. In a few lines: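 HEK 293EM cells stably expressing TRH-R1, grown in DMEM with 10 % FBS and hygromycin, were seeded at 1.5 × 10^5 cells/well. After 16 h they were calcium-phosphate co-transfected with CREB and a CREB-driven luciferase reporter. Various concentrations of test compound were added in 1 % FBS medium for 6 h at 37 °C. Lysate luminescence was then read for 10 s, with 0.4 mM luciferin and 2 mM ATP. Data are from duplicates in three experiments.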

Assay [5] concerns TRH-R2. The assay can be described thus: Signaling. The conditions noted are these: ratio of EC50 at TRH-R1 and TRH-R2. The assay is classed as cell-based. In a few lines:
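HEK 293EM cells stably expressing TRH-R1 or TRH-R2 were co-transfected with CREB and a CREB-luciferase reporter by calcium phosphate. […] Lysates were read by luminescence (0.4 mM luciferin, 2 mM ATP, 10 s). EC50 (μM) was found at each subtype, mean ±SD, duplicates, three experiments.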

The test system of assay [6] is mice. Kind of assay: Pentylenetetrazole. Format: in vivo. The settings on record: 10 μmol kg^−1 i.v. 10 min prior to PTZ 65 mg kg^−1 i.p.; mean ± SEM.
The subject of assay [7] is mice. Kind of assay: Maximal electric shock. Format: in vivo. The conditions noted are these: 10 μmol kg^−1 i.v. 10 min prior to MES 45 mA for 0.2 s; mean ± SEM. The procedure, abridged:
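Male Swiss albino mice (20–30 g, n = 6–8/group) received saline vehicle or test compound at 10 μmol kg−1 i.v. via the tail vein. MES (45 mA, corneal electrode, 0.2 s) was applied 10 min later, and the duration of tonic hind limb extension was recorded. Data were analysed by one-way ANOVA with Tukey test versus saline.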

Each structure is given as a SMILES string. Marks after values point to notes of the source that are not given here.

As to `CCCC1=NC=CC=CC=C2CN1C=C2C[C@H](NC(=O)[C@@H]1CCC(=O)N1)C(=O)N1CCC[C@H]1C(N)=O` [Compd 10 h, L-pGlu-L-His(1-benzyl-2-propyl)-L-ProNH2], in assay [1], the “Sleep Time” value turned out to be 105.1 ± 5.76 min, the “Decrease in Sleep Time” value is given as −18.8% and the “effect on pentobarbital-induced sleeping time (in words)” value (“effect” for short) is “increased the sleeping time significantly”.

With `CCCn1cnc(C[C@H](NC(=O)[C@@H]2CCC(=O)C2)C(=O)N2CCC[C@H]2C(N)=O)c1` [Compd 21 c, (1R)-3-Ocp-L-His(1-propyl)-L-ProNH2], affinity in assay [2] was put at a Ki of 8.1 µM. In assay [3], the “Fold Selectivity (Ki)” value stood at 1.5. This compound registered an EC50 in assay [4] of 4.6 µM. Besides, the “Fold Selectivity (EC50)” value in assay [5] is listed as 4. Moreover, in assay [6], the “PTZ: Clonic Convulsions Frequency” value worked out at 1.3 ± 0.21 min⁻¹ and the “PTZ: Clonic Convulsions Onset” value is listed as 68 ± 3 s. Besides, in assay [7], the “MES: Hind Limb Extension Duration” value came to 12.3 ± 0.90 s.

As for `CN1C=C(C[C@H](NC(=O)[C@@H]2CCCC(=O)N2)C(=O)N2CCC[C@H]2C(N)=O)C23CC4CC(CN=C12)CC(C4)C3` [Compd 16 m, L-pAad-L-His[1-methyl-2-(adamantan-1-yl)]-L-ProNH2], in assay [1], the “Sleep Time” value is 76.0 ± 10.9 min and the “Decrease in Sleep Time” value is 15.4%.

For `NC(=O)[C@@H]1CCCN1C(=O)[C@H](CC1=CN2CC1=CC=CC=CC1CCN=C12)NC(=O)[C@@H]1CCC(=O)C1` (stereo partly drawn) [Compd 22 d, (1R)-3-Ocp-L-His(1-benzyl-2-cyclopropyl)-L-ProNH2], in assay [1], the “Sleep Time” value is listed as 104.9 ± 5.5 min and the “Decrease in Sleep Time” value was −16.7%.

In assay [2], `CCn1cnc(C[C@H](NC(=O)[C@@H]2CCC(=O)C2)C(=O)N2CCC[C@H]2C(N)=O)c1` [Compd 21 b, (1R)-3-Ocp-L-His(1-ethyl)-L-ProNH2] displayed a Ki of 0.1 µM. For the same compound, in assay [3], the “Fold Selectivity (Ki)” value came to 3.2. This compound returned an EC50 in assay [4] of 0.14 µM. Besides, in assay [5], the “Fold Selectivity (EC50)” value was found to be 4.7. In addition, in assay [6], the “PTZ: Clonic Convulsions Frequency” value was 1.3 ± 0.21 min⁻¹ and the “PTZ: Clonic Convulsions Onset” value was 149 ± 8 ^*^, ^** s. Further, in assay [7], the “MES: Hind Limb Extension Duration” value is 11.3 ± 1.4 s.

`Cn1cc(C[C@H](NC(=O)[C@@H]2CCCC(=O)N2)C(=O)N2CCC[C@H]2C(N)=O)nc1C(C)(C)C` [Compd 16 j, L-pAad-L-His(1-methyl-2-tert-butyl)-L-Pro-NH2] showed a Ki in assay [2] greater than 50 µM. Besides, in assay [4], the EC50 is greater than 50 µM. In assay [1], the “Sleep Time” value worked out at 93.1 ± 4.5 min and the “Decrease in Sleep Time” value is reported as −3.6%.

As for `CC(C)n1cnc(C[C@H](NC(=O)[C@@H]2CCC(=O)C2)C(=O)N2CCC[C@H]2C(N)=O)c1` [Compd 21 d, (1R)-3-Ocp-L-His(1-isopropyl)-L-ProNH2], in assay [2], the inhibition constant (Ki) is greater than 50 µM. The compound further gave an EC50 in assay [4] greater than 50 µM. In assay [1], the “Sleep Time” value was 123.2 ± 5.9 min and the “Decrease in Sleep Time” value was −36.8%.

On to `Cn1cc(C[C@H](NC(=O)[C@@H]2CCC(=O)C2)C(=O)N2CCC[C@H]2C(N)=O)nc1C(C)(C)C` [Compd 22 j, (1R)-3-Ocp-L-His(1-methyl-2-tert-butyl)-L-ProNH2], for which, in assay [1], the “Sleep Time” value was 89.8 ± 3.0 min and the “Decrease in Sleep Time” value is given as −0.01%.

Take `CN1C=C(C[C@H](NC(=O)[C@@H]2CCC(=O)C2)C(=O)N2CCC[C@H]2C(N)=O)C2CCCCCN=C21` (stereo partly drawn) [Compd 22 k, (1R)-3-Ocp-L-His(1-methyl-2-cyclohexyl)-L-ProNH2]: in assay [1], the “Sleep Time” value was 106.2 ± 3.0 min and the “Decrease in Sleep Time” value is −18.1%.

Consider `CC(C)c1nc(C[C@H](NC(=O)[C@@H]2CCCC(=O)N2)C(=O)N2CCC[C@H]2C(N)=O)cn1C` [Compd 16 i, L-pAad-L-His(1-methyl-2-isopropyl)-L-ProNH2], for which, in assay [1], the “Sleep Time” value worked out at 124.3 ± 5.8 min and the “Decrease in Sleep Time” value was −38.2%.

For `NC(=O)[C@@H]1CCCN1C(=O)[C@H](CC1=CN2CC1=CC=CC=CC1CCCCN=C12)NC(=O)[C@@H]1CCC(=O)N1` (stereo partly drawn) [Compd 10 l, L-pGlu-L-His(1-benzyl-2-cyclopentyl)-L-ProNH2], in assay [1], the “Sleep Time” value was 163.3 ± 18.7 ^[b, ^c] min; the “Decrease in Sleep Time” value is on record as −84.7%; the “effect” value is listed as “increased the sleeping time significantly”.

`CCCc1nc(C[C@H](NC(=O)[C@@H]2CCC(=O)C2)C(=O)N2CCC[C@H]2C(N)=O)cn1C` [Compd 22 h, (1R)-3-Ocp-L-His(1-methyl-2-propyl)-L-ProNH2] showed a Ki in assay [2] greater than 50 µM. For the same compound, in assay [4], the EC50 is greater than 50 µM. Further, in assay [1], the “Sleep Time” value was 80.2 ± 2.4 min and the “Decrease in Sleep Time” value is on record as 10.7%.

In assay [2], `Cn1cnc(C[C@H](NC(=O)[C@@H]2CCC(=O)C2)C(=O)N2CCC[C@H]2C(N)=O)c1` [Compd 21 a, (1 R)-3-Ocp-L-His(1-methyl)-L-ProNH2] displayed a Ki of 0.17 µM. Also, in assay [2] (Ki compared with TRH), the “decrease in binding affinity for TRH-R1 relative to TRH” value came to 10 fold. In addition, the “Fold Selectivity (Ki)” value in assay [3] stood at 10.6. The compound further returned an EC50 in assay [4] of 0.05 µM. The “Fold Selectivity (EC50)” value in assay [5] is listed as 24. Besides, in assay [6], the “PTZ: Clonic Convulsions Frequency” value is 1.3 ± 0.33 min⁻¹ and the “PTZ: Clonic Convulsions Onset” value was 153 ± 7 ^*^, ^** s. The “MES: Hind Limb Extension Duration” value in assay [7] is on record as 10.0 ± 0.60 s.

Take `CN1C=C(C[C@H](NC(=O)[C@@H]2CCCC(=O)N2)C(=O)N2CCC[C@H]2C(N)=O)C2CCCCN=C21` (stereo partly drawn) [Compd 16 k]: in assay [1], the “Sleep Time” value stood at 108.1 ± 14.4 min and the “Decrease in Sleep Time” value was −20.2%.

In assay [2], `CC(C)c1nc(C[C@H](NC(=O)[C@@H]2CCC(=O)N2)C(=O)N2CCC[C@H]2C(N)=O)cn1C` [Compd 10 b, L-pGlu-L-His(1-methyl-2-isopropyl)-L-ProNH2] came in with a Ki greater than 50 µM. The EC50 in assay [4] is greater than 50 µM. In addition, in assay [1], the “Sleep Time” value was determined as 66.2 ± 9.8 min, the “Decrease in Sleep Time” value was found to be 25.1% and the “effect” value is “significant decrease in sleeping time”.

`CCCc1nc(C[C@H](NC(=O)[C@@H]2CCCC(=O)N2)C(=O)N2CCC[C@H]2C(N)=O)cn1C` [Compd 16 h, L-pAad-L-His(1-methyl-2-propyl)-L-ProNH2]: in assay [1], the “Sleep Time” value worked out at 98.1 ± 9.4 min and the “Decrease in Sleep Time” value was −9.1%.

Turning to `CC(C)(C)C1=NC=CC=CC=C2CN1C=C2C[C@H](NC(=O)[C@@H]1CCC(=O)C1)C(=O)N1CCC[C@H]1C(N)=O` [Compd 22 c, (1R)-3-Ocp-L-His(1-benzyl-2-tert-butyl)-L-ProNH2], in assay [1], the “Sleep Time” value was determined as 91.6 ± 3.8 min and the “Decrease in Sleep Time” value was −1.9%.

`CCCc1nc(C[C@H](NC(=O)[C@@H]2CCC(=O)N2)C(=O)N2CCC[C@H]2C(N)=O)cn1C` [Compd 10 a, L-pGlu-L-His(1-methyl-2-propyl)-L-ProNH2] came in with a Ki in assay [2] of 0.32 µM. Moreover, the “Fold Selectivity (Ki)” value in assay [3] stood at 1.9. In assay [4], this compound displayed an EC50 of 0.29 µM. Moreover, the “Fold Selectivity (EC50)” value in assay [5] is on record as 11. In assay [1], the “Sleep Time” value was 41.7 ± 6.1 ^[b] min, the “Decrease in Sleep Time” value is 52.7% and the “effect” value is “significant decrease in sleeping time”.

Compound `CC(C)c1nc(C[C@H](NC(=O)[C@@H]2CCC(=O)C2)C(=O)N2CCC[C@H]2C(N)=O)cn1C` [Compd 22 i, (1R)-3-Ocp-L-His(1-methyl-2-isopropyl)-L-ProNH2] yielded a Ki in assay [2] greater than 50 µM. Besides, in assay [1], the “Sleep Time” value was 39.8 ± 5.5 ^[b, ^c] min and the “Decrease in Sleep Time” value is on record as 55.6%.

The compound `Cn1cc(C[C@H](NC(=O)[C@@H]2CCC(=O)N2)C(=O)N2CCC[C@H]2C(N)=O)nc1C(C)(C)C` [Compd 10 c, L-pGlu-L-His(1-methyl-2-tert-butyl)-L-ProNH2] displayed a Ki in assay [2] greater than 50 µM. Also, the EC50 in assay [4] is greater than 50 µM. Besides, in assay [1], the “Sleep Time” value stood at 59.6 ± 5.5 min and the “Decrease in Sleep Time” value was 32.5%.
